Screening results as filed in PubChem BioAssay.
Most compounds without a hit are left out; they make up all but 2.8% or so of the library.
EP2 mod: modulators of human EP2 prostaglandin E2 receptor; 260,000 compounds, 0.83% hits; EP2-expressing cells, cAMP HTRF FRET, PGE2 co-stimulation; P43116; AID 940; induction, % at 25 µM;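 active = compounds whose cAMP rise, as percent of the full-agonist control response, exceeds 60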;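 also: rat C6 glioma line stably carrying human EP2 under a CMV promoter; the protocol text gives 20 µM as final concentration; 100% = response of wells given 1 µM PGE2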
EP2 antag: inhibitors of human EP2 prostaglandin E2 receptor; C6 glioma cells expressing human EP2, cAMP TR-FRET; cells stimulated with saturating PGE2; inhibition, % at 25 µM; 260,000 compounds, 0.52% hits;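 active = percent inhibition above 40 after rounding to a whole number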;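 also: rat C6 glioma host cells with rolipram phosphodiesterase inhibitor present; the protocol text gives 20 µM as final concentration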
NPY Y1 blocker: antagonists of human neuropeptide Y receptor Y1; HEK293-CNG Y1 cells, membrane potential fluorescence; NPY at EC95, then isoproterenol; 200,000 compounds, 1% hits; inhibition, % at 3.6 µM;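 active = inhibition above the campaign mean inhibition of all tested compounds plus 3 SD, cut at about 20% in these data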;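 also: 0% = DMSO wells given NPY plus isoproterenol and 100% = isoproterenol alone without NPY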
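Assay system: HEK293 cells with Y1 receptor plus CNG channel | Probe or stimulus: NPY (25 nM), isoproterenol (1 µM), Ro 20-1724 (25 µM) | Timing: Compound incubation 1 h at room temperature, readout 45 min post-stimulation | Measured by: Membrane-potential fluorescent dye readout | Benchmarks: High control isoproterenol alone, low control NPY with isoproterenol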
NPY1 pot ag: potentiators or agonists of human neuropeptide Y receptor Y1 | P25929 | NPY-Y1 expressing cells, potentiator/agonist activation | activation, % at 3.6 µM | 220,000 compounds, 0.37% hits | AID 1304; in the data active = activation above about 33%, passing the limit was not always enough;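 also: cells stimulated with NPY at EC10 then isoproterenol at EC100; 0% = low agonist plus stimulus and 100% = saturating agonist plus stimulus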
NPY-Y2 antag: antagonists of human neuropeptide Y receptor Y2. P49146. NPY-Y2 expressing cells, antagonist mode. 140,000 compounds, 0.99% hits. AID 793. inhibition, % at 2.7 µM; in the data active = inhibition above about 17%;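 also: 0% = vehicle with agonist challenge and 100% = reference antagonist with challenge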
Target sequence (P49146 whole entry, looked up): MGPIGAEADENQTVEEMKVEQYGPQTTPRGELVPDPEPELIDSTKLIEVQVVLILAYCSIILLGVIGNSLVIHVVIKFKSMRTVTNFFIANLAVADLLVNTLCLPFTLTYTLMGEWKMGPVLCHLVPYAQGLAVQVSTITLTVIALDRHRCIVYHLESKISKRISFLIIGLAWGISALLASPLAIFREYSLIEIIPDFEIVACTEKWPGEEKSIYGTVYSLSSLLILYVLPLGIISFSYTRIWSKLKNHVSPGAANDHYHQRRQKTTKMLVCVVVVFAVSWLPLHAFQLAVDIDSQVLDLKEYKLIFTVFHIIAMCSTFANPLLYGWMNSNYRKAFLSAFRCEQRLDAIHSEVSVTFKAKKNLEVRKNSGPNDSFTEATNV
NPY2 pot ag: human NPY-Y2 potentiation or agonism, primary screen | 220,000 compounds, 0.45% hits | AID 1359 | cells expressing NPY-Y2, potentiator/agonist read-out | activation, % at 3.6 µM | P49146; in the data active = activation above about 27%;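 also: cells stimulated with NPY near EC25 plus isoproterenol at EC100; 0% = vehicle plus submaximal agonist and 100% = vehicle plus saturating agonist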
Numbers without * were called inactive; . = not tested or not shown; ! = not active in a repeat.

SMILES	EP2 mod	EP2 antag	NPY Y1 blocker	NPY1 pot ag	NPY-Y2 antag	NPY2 pot ag
CCC(=O)NC1=C(Cl)C(=O)C(NC(=O)CC)=C(Cl)C1=O	-49	117*	.	16	.	-30
O=C(CCn1cnnn1)N1C2CCC1CC(c1ccc(F)cc1)C2 (configuration not stated)	-16	.	.	.	.	.
COc1cccc(-n2c(SCC(=O)NC3CCCCC3)nc3ccccc3c2=O)c1	9	14	.	.	.	.
C(=N\Nc1nc2ccccc2[nH]1)/c1ccccc1	-19	10	11	-27	.	-30
O=C1C(=O)c2ccccc2C(O)=C1C(CCc1ccccc1)C1=C(O)c2ccccc2C(=O)C1=O	27	42*	.	.	.	.
Cc1ccc2[nH]c(=O)c(-c3nc4cc(C)ccn4c3NCc3ccco3)cc2c1	-4	5	-2	31	7	33*
CC1CCN(c2nc(CN3CCCCC3)nc3scc(-c4ccccc4)c23)CC1	17	6	41*	-41	47*	-11
CS(=O)(=O)c1sc2nc(-c3cccs3)cc(-c3ccccc3)c2c1N	26	49*	7	-13	7	0
O=C(c1cnccn1)N(Cc1cccs1)C1(C(=O)NC2CCCC2)CCCCC1	7	4	42*	-27	26*	-15
OCCSc1nc(-c2ccccc2)nc2ccc(F)cc12	70*!	12	4	-21	.	-5
COc1ccc(CCNc2nc(N3CCCCC3)nc(N3CCCCC3)n2)cc1OC	61*	16	18	-36	12	1
COc1ccc2c(c1)[n+]([O-])c(/C(C)=N/NC(N)=S)c(C)[n+]2[O-]	8	44*	.	.	.	.
CCOc1ccc2[nH]c(=O)c(CN(Cc3ccccc3)C(CC)c3nnnn3C3CCCC3)cc2c1 (configuration not stated)	62*	20	.	.	.	.
Cc1ccc(-n2nnnc2C(Cl)(Cl)c2nnnn2-c2ccc(C)cc2)cc1	-5	91*	-2	8	8	-15
NC(=O)C1CCCN(S(=O)(=O)c2ccc(Cl)cc2)C1 (configuration not stated)	-12	8	.	.	.	.
Cc1ccc(-c2cc(C(F)F)n3ncc(C(=O)N4CCN5CCCC5C4)c3n2)cc1 (configuration not stated)	-38	12	21*	-76	19*	-39
O=C(NCCc1ccc(F)cc1)C(=O)NCc1ccc2c(c1)OCO2	-49	3	.	.	.	.
CN1CCN(CCCNC(=O)c2ccc(/C=C3\Sc4ccccc4N(Cc4ccccc4F)C3=O)cc2)CC1	-45	88*	-6	-1	.	-6
CCN(CC)S(=O)(=O)c1ccc(-c2nnc(SCC(=O)O)n2CC)cc1	4	6	.	.	.	.
CCOC(=O)c1ccc(-c2ccc(/C=C(\C#N)C(=O)NCc3cccs3)o2)cc1	14	4	1	5	17*	6
c1ccc(-c2nc(N3CCCCCC3)c3ccccc3n2)nc1	61*	10	9	14	5	13
COc1ccc2cc(C(c3nnnn3C(C)(C)C)N3CCCC(C)C3)c(=O)[nH]c2c1 (configuration not stated)	9	15	.	.	.	.
c1ccc2c(c1)nc(N1CCCCCC1)c1ccccc12	63*	7	.	-51	.	-52
CC(=O)c1ccc(NC(=O)CSc2nnc(NC(=O)C3CCC3)s2)cc1	-32	6	.	.	.	.
O=C(NC1CCCCCC1)c1cc(S(=O)(=O)N2CCOCC2)ccc1N1CCCCC1	-14	3	6	18	9	0
SMILES	EP2 mod	EP2 antag	NPY Y1 blocker	NPY1 pot ag	NPY-Y2 antag	NPY2 pot ag
COCCCn1c(SCC(=O)Nc2cc(OC)ccc2OC)nc2ccccc2c1=O	38	5	.	.	.	.
COCCNc1c(-c2ccc(F)cc2)nc2cnccn12	-51	.	.	.	.	.
CCC(C)(C)n1nnnc1C(C(C)C)N(Cc1ccco1)Cc1cc2cc(C)ccc2[nH]c1=O (configuration not stated)	49	11	.	.	.	.
C=CCOc1ccc(Cl)cc1CNC1CCCC1	62*	5	16	7	.	9
O=C(c1cccnc1)C1CCN(C(=O)Cc2ccccc2Cl)CC1	-27	.	.	.	.	.
Cc1c(C#N)c(N)nc2c3c(sc12)NC(=O)CC3c1ccc(Cl)cc1 (configuration not stated)	-6	9	34*	-39	42*	0
CCOC(=O)c1cnc(-n2nc(C)cc2C)nc1NC	12	7	10	-19	1	-8
CC(Nc1nc(-c2ccccc2)nc2ccccc12)c1ccccc1 (configuration not stated)	38	6	3	-14	.	-3
Cc1ccc2nc(NCc3ccccc3)c(C=NCc3cccnc3)c(=O)n2c1	49	6	.	16	.	-19
c1ccc(-c2cnc(-c3ccc(-c4ncc(-c5ccccc5)o4)cc3)o2)cc1	12	45*	.	.	.	.
COc1ccc(S(=O)(=O)N2CCN(C(=O)c3ccc(C(C)(C)C)cc3)CC2)cc1	-79	15	.	.	.	.
COc1ccc2[nH]c(=O)c(CN(CC3CCCO3)S(=O)(=O)c3ccc(C(C)(C)C)cc3)cc2c1 (configuration not stated)	20	8	.	.	.	.
COC(=O)c1c(NC(=O)c2ccc(OC)cc2)sc(C(=O)Nc2ccccc2OC)c1C	5	9	.	.	.	.
Cc1ccc(/C=C/c2nc(O)c([N+](=O)[O-])c(=O)[nH]2)cc1	4	16	.	.	.	.
COC(=O)c1c(NC(=O)CCc2ccccc2)sc(C(=O)N2CCCCC2)c1C	-63	20	.	.	.	.
O=C(Nc1ccccc1N1CCN(c2ccc(F)cc2)CC1)c1ccccc1	35	11	49*	-6	29*	-7
O=S(=O)(c1ccccc1)N1c2cc(Cl)ccc2Oc2nc3ccccc3nc21	61*	8	5	-48	6	-32
Cc1cc(C)cc(NC(=O)Nc2ccc3c(c2)N(C)C(=O)CS3)c1	-70	43*	7	-1	0	5
Cc1ccc(-c2nc3cc(N)ccc3o2)c(C)c1	5	41*	-3	-10	-2	-14
C[N@@+]1(CC[N@+]2(C)CCC[C@@H]2c2cccnc2)CCC[C@@H]1c1cccnc1	26	47*	.	.	.	.
CCCCn1c(NCc2ccc3c(c2)OCO3)nc2ccccc21	18	22	20*	-19	15	-1
COc1ccc(C2=NN(C(=O)c3cccs3)C(c3ccc(OC)cc3)C2)cc1 (configuration not stated)	31	5	9	-10	8	-17
COC(=O)Nc1nc(-c2ccccc2)c(C(=O)c2ccccc2)s1	-1	16	30*	-18	13	-21
COc1ccc(/C=C/C(=O)NCCN2CCOCC2)cc1OC	3	5	1	3	.	4
Cn1ccnc1Sc1nc2ccccc2nc1NS(=O)(=O)c1ccccc1	50	52*	5	-12	2	11
